The target of assay [1] is T1, Lysine-specific demethylase 4A (Homo sapiens) (UniProt O75164).
T1 sequence (whole entry): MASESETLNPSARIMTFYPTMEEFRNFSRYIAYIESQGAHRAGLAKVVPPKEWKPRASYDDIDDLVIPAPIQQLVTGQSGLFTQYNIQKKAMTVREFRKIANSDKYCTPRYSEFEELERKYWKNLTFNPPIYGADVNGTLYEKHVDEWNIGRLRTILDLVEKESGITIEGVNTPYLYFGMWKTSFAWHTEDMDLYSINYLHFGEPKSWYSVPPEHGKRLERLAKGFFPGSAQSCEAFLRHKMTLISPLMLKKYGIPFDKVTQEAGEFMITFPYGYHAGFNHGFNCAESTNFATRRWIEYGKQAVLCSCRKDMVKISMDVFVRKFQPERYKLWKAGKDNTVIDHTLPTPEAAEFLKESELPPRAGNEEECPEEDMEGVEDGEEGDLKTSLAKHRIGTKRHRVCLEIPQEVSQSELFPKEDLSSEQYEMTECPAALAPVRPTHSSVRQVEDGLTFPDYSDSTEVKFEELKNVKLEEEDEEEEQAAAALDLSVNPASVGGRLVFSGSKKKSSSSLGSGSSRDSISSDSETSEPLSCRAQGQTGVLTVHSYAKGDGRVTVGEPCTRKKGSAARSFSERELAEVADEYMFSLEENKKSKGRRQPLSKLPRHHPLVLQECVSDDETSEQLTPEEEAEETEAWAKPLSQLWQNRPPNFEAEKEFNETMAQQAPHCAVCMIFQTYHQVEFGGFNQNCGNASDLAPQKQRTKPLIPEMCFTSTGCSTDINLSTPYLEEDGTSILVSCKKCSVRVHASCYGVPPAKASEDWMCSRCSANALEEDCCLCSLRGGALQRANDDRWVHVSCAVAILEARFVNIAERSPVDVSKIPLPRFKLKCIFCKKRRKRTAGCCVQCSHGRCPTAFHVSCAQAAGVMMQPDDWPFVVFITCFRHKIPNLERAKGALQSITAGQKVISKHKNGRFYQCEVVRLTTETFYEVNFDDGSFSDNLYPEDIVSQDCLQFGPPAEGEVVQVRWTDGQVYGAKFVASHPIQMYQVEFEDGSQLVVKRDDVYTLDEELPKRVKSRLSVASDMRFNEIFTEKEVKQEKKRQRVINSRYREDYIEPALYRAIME
Description: Inhibition of JMJD2A-mediated H3K9 demethylation activity at 3 mM. The method in brief:
(§1)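 GST fusions of JMJD2A (aa 2–350) or JMJD2C (aa 2–352), made in E. coli and purified on glutathione-agarose. Each was incubated with histones in 50 mM Hepes pH 7.4, 50 mM NaCl, 50 mM KCl, 2 mM ascorbate, 0.2 mM (NH₄)₂Fe(SO₄)₂ and α-ketoglutarate, with inhibitor in DMSO or DMSO alone, 1 h at 37 °C. Read-out was anti-H3K9me₃ Western blot with ECL; H4K20me₁ served as a control.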

For assay [2], the target named is T1, Lysine-specific demethylase 4A (Homo sapiens). Kind of assay: Inhibition of JMJD2A-mediated H3K9 demethylation activity at 1 mM. The method in brief:
as §1

Assay [3] deals with T2, Lysine-specific demethylase 4C (Homo sapiens) (UniProt Q9H3R0).
T2 sequence (whole entry): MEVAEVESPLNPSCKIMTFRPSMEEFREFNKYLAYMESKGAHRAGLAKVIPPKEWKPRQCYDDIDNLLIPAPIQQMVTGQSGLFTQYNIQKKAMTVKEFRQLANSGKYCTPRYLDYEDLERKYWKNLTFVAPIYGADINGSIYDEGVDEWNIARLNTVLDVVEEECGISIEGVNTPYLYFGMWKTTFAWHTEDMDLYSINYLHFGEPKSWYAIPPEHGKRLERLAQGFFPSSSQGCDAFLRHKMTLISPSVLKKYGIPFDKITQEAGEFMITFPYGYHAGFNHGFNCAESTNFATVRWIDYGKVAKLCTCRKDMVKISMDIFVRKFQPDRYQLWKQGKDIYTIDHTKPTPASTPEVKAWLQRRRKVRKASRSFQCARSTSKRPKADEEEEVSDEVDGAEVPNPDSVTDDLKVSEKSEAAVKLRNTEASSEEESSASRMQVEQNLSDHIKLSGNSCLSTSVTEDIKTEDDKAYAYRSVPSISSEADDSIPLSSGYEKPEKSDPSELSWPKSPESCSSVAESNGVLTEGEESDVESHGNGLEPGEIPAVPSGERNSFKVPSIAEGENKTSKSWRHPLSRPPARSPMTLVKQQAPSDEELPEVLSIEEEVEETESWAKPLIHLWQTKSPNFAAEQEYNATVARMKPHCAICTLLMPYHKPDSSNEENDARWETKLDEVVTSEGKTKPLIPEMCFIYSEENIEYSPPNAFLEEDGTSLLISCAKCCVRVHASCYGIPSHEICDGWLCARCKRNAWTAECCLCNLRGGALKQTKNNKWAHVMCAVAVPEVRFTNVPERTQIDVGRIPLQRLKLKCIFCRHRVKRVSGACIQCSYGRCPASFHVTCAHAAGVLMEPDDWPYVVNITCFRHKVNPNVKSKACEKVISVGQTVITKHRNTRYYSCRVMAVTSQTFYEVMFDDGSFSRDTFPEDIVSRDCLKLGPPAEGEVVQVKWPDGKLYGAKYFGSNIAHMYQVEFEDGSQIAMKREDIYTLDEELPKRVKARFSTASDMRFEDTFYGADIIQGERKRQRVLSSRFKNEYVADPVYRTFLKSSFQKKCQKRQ
Description: Inhibition of JMJD2C-mediated H3K9 demethylation activity at 3 mM. The method in brief: as §1

The target of assay [4] is T3, Lysine-specific demethylase 4D (Homo sapiens) (UniProt Q6B0I6).
T3 sequence (whole entry): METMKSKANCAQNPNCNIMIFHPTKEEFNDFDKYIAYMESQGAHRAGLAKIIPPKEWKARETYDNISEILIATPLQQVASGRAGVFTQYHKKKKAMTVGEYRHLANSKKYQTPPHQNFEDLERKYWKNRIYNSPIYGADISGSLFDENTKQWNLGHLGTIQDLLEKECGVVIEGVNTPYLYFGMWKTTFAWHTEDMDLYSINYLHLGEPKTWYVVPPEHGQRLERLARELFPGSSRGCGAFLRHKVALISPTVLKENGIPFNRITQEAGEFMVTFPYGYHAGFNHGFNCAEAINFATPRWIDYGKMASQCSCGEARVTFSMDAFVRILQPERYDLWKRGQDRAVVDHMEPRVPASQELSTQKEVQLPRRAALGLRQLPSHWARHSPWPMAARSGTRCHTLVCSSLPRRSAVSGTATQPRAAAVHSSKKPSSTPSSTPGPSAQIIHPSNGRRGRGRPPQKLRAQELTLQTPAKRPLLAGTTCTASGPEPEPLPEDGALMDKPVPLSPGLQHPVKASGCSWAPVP
Kind of assay: Inhibition of JMJD2D-mediated H3K9 demethylation activity at 3 mM. A digest of the protocol: (§2)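 Full-length GST-JMJD2D, expressed in E. coli and purified on glutathione-agarose, was incubated with histones, α-ketoglutarate, 2 mM ascorbate and 0.2 mM (NH₄)₂Fe(SO₄)₂ in 50 mM Hepes pH 7.4 with 50 mM NaCl and 50 mM KCl. Inhibitor in DMSO, or DMSO alone, was present for 2 h at 37 °C. H3K9me₃ was detected by Western blot with ECL, with H4K20me₁ as a control.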

Assay [5] concerns the target T2, Lysine-specific demethylase 4C (Homo sapiens). Kind of assay: Inhibition of JMJD2C-mediated H3K9 demethylation activity at 1 mM. The method in brief: as §1
The target of assay [6] is T3, Lysine-specific demethylase 4D (Homo sapiens). Description: Inhibition of JMJD2D-mediated H3K9 demethylation activity at 1 mM. A digest of the protocol: as §2
The target in assay [7] is T2, Lysine-specific demethylase 4C (Homo sapiens). Description: Inhibition of JMJD2C-mediated H3K36 demethylation in human 293T cells at 2.5 mM. It counts as cell-based. A digest of the protocol: (§3)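 293T cells were transfected with or without Flag-JMJD2C by calcium phosphate coprecipitation; the precipitate was washed off with PBS after 12 h. Cells were grown 12 h in DMEM + 10% FCS under 10% CO₂, then for 24 h in fresh medium containing inhibitor in DMSO or 1% DMSO. Lysates were boiled in Laemmli buffer and histone methylation was assessed by Western blotting.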

Assay [8] concerns the target Lysine-specific demethylase 4C (Homo sapiens) (UniProt Q9H3R0). Kind of assay: Inhibition of JMJD2-mediated H3K9 demethylation in human 293T cells at 2.5 mM.
Assay [9] concerns the target T2, Lysine-specific demethylase 4C (Homo sapiens). Kind of assay: Inhibition of JMJD2C-mediated H3K9 demethylation in human 293T cells at 2.5 mM. It counts as cell-based. The method in brief: as §3
For assay [10] the target is unchanged. Kind of assay: Inhibition of JMJD2C-mediated H3K36 demethylation in human 293T cells at […]. It counts as cell-based. A digest of the protocol: as §3
The target is the same in assay [11]. Kind of assay: Inhibition of JMJD2C-mediated H3K9 demethylation in human 293T cells at […]. It counts as cell-based. The method in brief:
as §3

For assay [12], the target named is Lysine-specific demethylase 4C (Homo sapiens) (UniProt Q9H3R0). Description: Inhibition of JMJD2-mediated H3K36 demethylation in human 293T cells at 2.5 mM.

Activity calls are given as the source filed them. The calls are words filed in the database; no cut-off is given here.

For `CN(C)c1cccc(CN(CC(=O)O)C(=O)C(=O)O)c1`, the Histone_modification result in [1], in [3] and in assay [4] was “Active” in each case. In addition, the Histone_modification entry in [2] and in assay [5] was “inactive” in each case.

On to `CN(C)c1ccc(CCN(CC(=O)O)C(=O)C(=O)O)cc1`, for which the Histone_modification result in [6], in assay [1], in assay [3] and in assay [4] was “Active” in each case. For the same compound, the Histone_modification entry in [2] and in [5] was “inactive” in each case.

Consider `CN(C)c1ccc(CCCN(CC(=O)O)C(=O)C(=O)O)cc1`, for which, in assay [6], the Histone_modification entry was “Active”. For the same compound, the Histone_modification entry in assay [1] and in [3] was “Active-partial” each time. Moreover, the Histone_modification result in assay [2] and in [5] was “inactive” in each case.

On to `COC(=O)CN(Cc1ccc(N(C)C)cc1)C(=O)C(=O)OC`, for which the Histone_modification result in assay [7] and in assay [9] was “inactive” throughout. Further, the Histone_modification result in assay [8] was “Active”.

Regarding `CN(C)c1ccc(CN(CC(=O)O)C(=O)C(=O)O)cc1`, the Histone_modification result in assay [6], in assay [1], in assay [3] and in assay [4] was “Active” throughout. For the same compound, the Histone_modification result in assay [2] and in assay [5] was “inactive” in each case.

Regarding `COC(=O)CCC(=O)OC`, the Histone_modification entry in assay [10] and in assay [11] was “inactive” throughout.

`O=C(O)CNC(=O)C(=O)O`: the Histone_modification result in assay [6], in assay [1], in assay [2], in [3], in [4] and in assay [5] was “Active” in each case.

Turning to `COC(=O)CNC(=O)C(=O)OC`, the Histone_modification entry in assay [7], in assay [8], in [12] and in assay [9] was “Active” in each case.

The values are drawn from ChEMBL document CHEMBL1152903, “Synthesis and activity of N-oxalylglycine and its derivatives as Jumonji C-domain-containing histone lysine demethylase inhibitors” (Bioorg Med Chem Lett, 2009).
